The values that follow come from ChEMBL document CHEMBL1806409, “Design, synthesis and biological evaluation of novel 4-thiazolidinones containing indolin-2-one moiety as potential antitumor agent” (Eur J Med Chem, 2011).

In assay [1] the test system is WI-38. Description: Cytotoxicity against human WI38 cells assessed as cell growth inhibition after 72 hrs by MTT assay. The class given is cell-based. Particulars: WI-38, 72 h. A digest of the protocol: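 WI-38 normal human fetal lung fibroblasts were seeded at about 4 × 10³ cells/well and held 24 h at 37 °C, 5% CO₂, then exposed to compounds for 72 h. MTT was given for 4 h at 37 °C and formazan dissolved in DMSO. A492 was read with a 630 nm reference, and IC50 was averaged from three runs.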
A general note: Formazan colour is commonly taken as a measure of viable cells.

In assay [2] the test system is WI-38. Description: Selectivity index, ratio of IC50 for human WI38 cells to IC50 for human H460 cells. It is filed as functional. A digest of the protocol:
(§1)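 The index is the IC50 in WI-38 normal fibroblasts divided by the IC50 in the cancer line (H460 or HT-29). Each IC50 comes from a 72 h MTT growth-inhibition assay averaged over three determinations.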

Assay [3] has as its system HT-29. Nature of the assay: Selectivity index, ratio of IC50 for human WI38 cells to IC50 for human HT-29 cells. It is filed as functional. A digest of the protocol: as §1
For a further assay, the system named is SMMC-7721. Description: Cytotoxicity against human SMMC7721 cells assessed as cell growth inhibition after 72 hrs by MTT assay. It is filed as functional, cell-based. The conditions noted are these: SMMC-7721, 72 h. The method, boiled down:
(§2)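 Cancer lines grown in MEM with 10% FBS. About 4 × 10³ cells/well were seeded in MEM and incubated 24 h at 37 °C, 5% CO₂. Compounds were then added at final concentrations and exposure ran 72 h. MTT was added for 4 h at 37 °C and formazan dissolved in DMSO. Absorbance was read at 492 nm against a 630 nm reference. IC50 is the average of three determinations.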

For another assay, the system named is NCI-H460. Description: Cytotoxicity against human H460 cells assessed as cell growth inhibition after 72 hrs by MTT assay. Particulars: NCI-H460, 72 h. The class given is functional, cell-based. The method, boiled down:
as §2

For a further assay, the system named is MDA-MB-231. Nature of the assay: Cytotoxicity against human MDA-MB-231 cells assessed as cell growth inhibition after 72 hrs by MTT assay. It is filed as functional, cell-based. The conditions noted are these: MDA-MB-231, 72 h. The method, boiled down:
as §2

The test system of assay [4] is HT-29. Description: Cytotoxicity against human HT-29 cells assessed as cell growth inhibition after 72 hrs by MTT assay. The class given is functional, cell-based. Particulars: HT-29, 72 h. A digest of the protocol: as §2

In general, IC50 refers to the midpoint of a concentration-inhibition curve. In the case of `CCN(CC)CCCn1c(=O)c(=Cc2ccc3c(c2)OCO3)s/c1=C1\C(=O)Nc2ccc(F)cc21` (mixture of isomers), the IC50 was determined as 6980 nM in the assay with WI-38 [1]; 1950 nM in the assay on SMMC-7721; 75 nM with NCI-H460; 770 nM in the assay on MDA-MB-231; 25 nM in the assay with HT-29 [4]. In addition, the results for the “Ratio IC50” value in the assay on WI-38 [2] and in the assay on HT-29 [3] were 93 and 279, respectively.
For the compound `COc1ccc(C=c2s/c(=C3\C(=O)Nc4cc(F)ccc43)n(CCN(C)C)c2=O)c(OC)c1` (mixture of isomers), the IC50 in the assay with WI-38 [1] came out at 3010 nM; in the assay on SMMC-7721, 6810 nM; in the assay with NCI-H460, 20500 nM; with MDA-MB-231, 4830 nM; in the assay on HT-29 [4] it was 868 nM.
Taken in the same sequence, the figures for `COc1cc(C=c2s/c(=C3\C(=O)Nc4ccc(F)cc43)n(CCN(C)C)c2=O)cc(OC)c1OC` (mixture of isomers) were 8100 nM, 6060 nM, 1700 nM, 1900 nM and 2530 nM.
